The M2OR odorant receptor database

Key:
Details in all cases: stereoisomer not certain
OR4CB P8T = test system: T1, OR4CB P8T
T1 sequence (whole entry): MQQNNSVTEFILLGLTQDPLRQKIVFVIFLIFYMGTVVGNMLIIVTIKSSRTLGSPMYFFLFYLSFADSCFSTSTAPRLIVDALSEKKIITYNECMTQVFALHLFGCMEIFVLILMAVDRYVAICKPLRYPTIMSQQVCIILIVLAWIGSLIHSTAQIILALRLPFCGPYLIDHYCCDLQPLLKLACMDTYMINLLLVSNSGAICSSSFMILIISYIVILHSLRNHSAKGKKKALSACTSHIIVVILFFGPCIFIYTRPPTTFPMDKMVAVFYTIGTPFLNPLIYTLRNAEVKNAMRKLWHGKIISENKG
Outline: (§1)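 Assay methods differ from source to source, frequently being transient luciferase assays in mammalian cell lines. For each receptor–molecule pair, the label responsive (active) applies when the original authors judged the measured signal statistically different from baseline, and non-responsive (inactive) applies otherwise.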

OR4CC = test system: OR4CC
Outline: as §1

OR4CD V133I = test system: OR4CD V133I
Outline: as §1

OR4CF = test system: OR4CF
Outline: as §1

OR4CG T76A = test system: T2, OR4CG T76A
T2 sequence (whole entry): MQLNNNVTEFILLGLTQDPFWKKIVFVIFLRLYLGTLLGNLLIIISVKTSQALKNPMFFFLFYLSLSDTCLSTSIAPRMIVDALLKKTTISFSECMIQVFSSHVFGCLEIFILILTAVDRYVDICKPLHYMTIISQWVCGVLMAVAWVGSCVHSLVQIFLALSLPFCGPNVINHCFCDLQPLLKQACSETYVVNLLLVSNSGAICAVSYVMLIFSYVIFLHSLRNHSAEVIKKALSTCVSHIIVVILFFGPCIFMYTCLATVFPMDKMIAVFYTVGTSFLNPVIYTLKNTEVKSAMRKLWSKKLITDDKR
Outline: as §1

OR4D1 (Homo sapiens) = OR4D1 (Homo sapiens) (UniProt Q15615)
Outline: as §1

OR4D10 (Homo sapiens) = OR4D10 (Homo sapiens) (UniProt Q8NGI6)
Outline: as §1

OR4D11 (Homo sapiens) = OR4D11 (Homo sapiens) (UniProt Q8NGI4)
Outline: as §1

OR4D1 = test system: OR4D1
Outline: as §1

OR4D2 (Homo sapiens) = OR4D2 (Homo sapiens) (UniProt P58180)
Outline: as §1

Measured: odorant receptor agonist call

Sequence of OR4D11 (Homo sapiens) (Q8NGI4 whole entry): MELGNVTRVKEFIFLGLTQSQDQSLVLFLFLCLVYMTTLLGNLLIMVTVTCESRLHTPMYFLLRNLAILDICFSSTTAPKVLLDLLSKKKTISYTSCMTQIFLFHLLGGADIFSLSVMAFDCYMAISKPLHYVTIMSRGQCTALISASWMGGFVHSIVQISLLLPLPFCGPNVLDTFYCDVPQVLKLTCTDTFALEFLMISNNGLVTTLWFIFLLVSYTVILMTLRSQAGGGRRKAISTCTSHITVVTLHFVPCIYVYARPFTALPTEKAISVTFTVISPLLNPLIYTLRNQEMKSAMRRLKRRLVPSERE
Sequence of OR4D1 (as listed by the source): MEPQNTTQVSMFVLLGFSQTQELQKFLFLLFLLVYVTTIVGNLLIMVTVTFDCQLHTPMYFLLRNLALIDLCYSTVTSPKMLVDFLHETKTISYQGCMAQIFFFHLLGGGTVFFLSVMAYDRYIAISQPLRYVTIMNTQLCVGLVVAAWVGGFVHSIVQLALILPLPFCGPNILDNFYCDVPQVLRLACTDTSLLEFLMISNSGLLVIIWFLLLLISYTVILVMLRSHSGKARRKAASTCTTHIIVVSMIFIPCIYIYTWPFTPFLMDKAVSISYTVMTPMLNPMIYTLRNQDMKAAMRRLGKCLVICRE
Sequence of OR4D2 (Homo sapiens) (P58180 whole entry): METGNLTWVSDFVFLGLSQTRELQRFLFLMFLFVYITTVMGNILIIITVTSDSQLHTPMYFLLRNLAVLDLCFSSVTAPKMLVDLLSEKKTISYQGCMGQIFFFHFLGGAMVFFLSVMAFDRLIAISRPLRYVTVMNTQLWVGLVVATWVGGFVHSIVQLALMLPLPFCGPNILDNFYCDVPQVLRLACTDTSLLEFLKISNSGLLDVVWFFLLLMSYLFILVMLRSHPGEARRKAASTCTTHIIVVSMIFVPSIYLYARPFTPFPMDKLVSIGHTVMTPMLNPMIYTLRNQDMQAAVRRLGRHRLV
Sequence of OR4CC (as listed by the source): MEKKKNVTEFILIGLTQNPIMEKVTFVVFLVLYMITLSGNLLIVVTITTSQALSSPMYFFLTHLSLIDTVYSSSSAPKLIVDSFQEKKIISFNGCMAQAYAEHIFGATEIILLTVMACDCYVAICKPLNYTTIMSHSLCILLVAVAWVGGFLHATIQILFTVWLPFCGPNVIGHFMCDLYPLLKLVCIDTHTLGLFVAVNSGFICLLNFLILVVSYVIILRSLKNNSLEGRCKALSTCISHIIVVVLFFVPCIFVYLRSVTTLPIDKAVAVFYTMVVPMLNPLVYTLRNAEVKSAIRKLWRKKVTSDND
Sequence of OR4D1 (Homo sapiens) (Q15615 whole entry): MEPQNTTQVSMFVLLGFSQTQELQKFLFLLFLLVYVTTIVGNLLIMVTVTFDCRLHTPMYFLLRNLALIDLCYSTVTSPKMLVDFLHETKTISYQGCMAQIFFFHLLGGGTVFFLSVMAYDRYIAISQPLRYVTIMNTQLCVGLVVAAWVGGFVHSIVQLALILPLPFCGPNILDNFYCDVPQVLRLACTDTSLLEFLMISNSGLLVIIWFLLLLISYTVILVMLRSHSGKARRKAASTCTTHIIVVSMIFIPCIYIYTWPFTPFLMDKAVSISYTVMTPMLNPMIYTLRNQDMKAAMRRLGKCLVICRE
Sequence of OR4CF (as listed by the source): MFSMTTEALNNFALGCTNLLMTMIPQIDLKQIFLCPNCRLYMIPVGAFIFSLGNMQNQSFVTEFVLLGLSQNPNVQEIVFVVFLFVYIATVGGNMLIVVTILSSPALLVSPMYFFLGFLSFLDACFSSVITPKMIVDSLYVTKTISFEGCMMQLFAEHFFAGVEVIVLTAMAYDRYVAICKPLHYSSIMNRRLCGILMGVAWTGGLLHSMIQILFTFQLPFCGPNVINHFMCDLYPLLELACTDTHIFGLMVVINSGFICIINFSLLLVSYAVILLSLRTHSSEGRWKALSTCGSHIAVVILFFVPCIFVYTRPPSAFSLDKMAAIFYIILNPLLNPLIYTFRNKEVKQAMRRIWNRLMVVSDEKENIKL
Sequence of OR4CD V133I (as listed by the source, stated change not applied): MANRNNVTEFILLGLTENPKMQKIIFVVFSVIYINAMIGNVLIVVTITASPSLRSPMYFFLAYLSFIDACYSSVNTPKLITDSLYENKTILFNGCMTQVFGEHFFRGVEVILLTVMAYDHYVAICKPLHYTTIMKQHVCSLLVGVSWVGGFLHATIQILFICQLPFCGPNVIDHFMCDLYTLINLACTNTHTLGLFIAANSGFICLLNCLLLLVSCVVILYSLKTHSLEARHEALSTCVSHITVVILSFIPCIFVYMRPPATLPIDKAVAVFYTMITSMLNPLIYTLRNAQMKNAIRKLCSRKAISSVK
Sequence of OR4D10 (Homo sapiens) (Q8NGI6 whole entry): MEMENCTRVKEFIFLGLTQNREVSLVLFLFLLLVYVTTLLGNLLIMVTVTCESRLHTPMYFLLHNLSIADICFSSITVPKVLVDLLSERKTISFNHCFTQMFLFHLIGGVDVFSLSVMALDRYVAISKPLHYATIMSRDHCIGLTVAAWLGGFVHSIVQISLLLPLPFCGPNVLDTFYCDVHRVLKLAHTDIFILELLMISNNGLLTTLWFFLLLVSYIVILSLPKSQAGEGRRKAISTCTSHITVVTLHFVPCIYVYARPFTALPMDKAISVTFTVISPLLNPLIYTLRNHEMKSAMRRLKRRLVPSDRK

CCC1OC(C)=C(O)C1=O (configuration not stated)
inactive: OR4CB P8T | OR4CC | OR4CD V133I | OR4CF | OR4CG T76A | OR4D1 (Homo sapiens) | OR4D10 (Homo sapiens) | OR4D11 (Homo sapiens) | OR4D1 | OR4D2 (Homo sapiens)

CCCC(S)CCOC(C)=O (configuration not stated)
inactive: OR4CB P8T | OR4CC | OR4CD V133I | OR4CF | OR4CG T76A | OR4D1 (Homo sapiens) | OR4D10 (Homo sapiens) | OR4D11 (Homo sapiens) | OR4D1 | OR4D2 (Homo sapiens)

CCC1OC(=O)C(O)=C1C (configuration not stated)
inactive: OR4CB P8T | OR4CC | OR4CD V133I | OR4CF | OR4CG T76A | OR4D1 (Homo sapiens) | OR4D10 (Homo sapiens) | OR4D11 (Homo sapiens) | OR4D1 | OR4D2 (Homo sapiens)

CC1=NC(C)C(C)S1 (configuration not stated)
inactive: OR4CB P8T | OR4CC | OR4CD V133I | OR4CF | OR4CG T76A | OR4D1 (Homo sapiens) | OR4D10 (Homo sapiens) | OR4D11 (Homo sapiens) | OR4D1 | OR4D2 (Homo sapiens)

CCC(S)C(C)CO (configuration not stated)
inactive: OR4D1 (Homo sapiens) | OR4D10 (Homo sapiens) | OR4D11 (Homo sapiens) | OR4D2 (Homo sapiens)

CCCCC(S)C(C)CO (configuration not stated)
inactive: OR4D1 (Homo sapiens) | OR4D10 (Homo sapiens) | OR4D11 (Homo sapiens) | OR4D2 (Homo sapiens)

CCCCCCC=CCCC=O
inactive: OR4CB P8T | OR4CC | OR4CD V133I | OR4CG T76A | OR4D1 (Homo sapiens) | OR4D10 (Homo sapiens) | OR4D11 (Homo sapiens) | OR4D1 | OR4D2 (Homo sapiens)

CCCCCC(=O)C(C)C(C)=O (configuration not stated)
inactive: OR4D1 (Homo sapiens) | OR4D10 (Homo sapiens) | OR4D11 (Homo sapiens) | OR4D2 (Homo sapiens)

CC(=O)c1c(C)c([N+](=O)[O-])c(C(C)(C)C)c([N+](=O)[O-])c1C
inactive: OR4D1 (Homo sapiens) | OR4D10 (Homo sapiens) | OR4D11 (Homo sapiens) | OR4D2 (Homo sapiens)

CCCCCC(S)C(C)CO (configuration not stated)
inactive: OR4D1 (Homo sapiens) | OR4D10 (Homo sapiens) | OR4D11 (Homo sapiens) | OR4D2 (Homo sapiens)

CC(CO)CS (configuration not stated)
inactive: OR4D1 (Homo sapiens) | OR4D10 (Homo sapiens) | OR4D11 (Homo sapiens) | OR4D2 (Homo sapiens)

Cc1cnc(C)c(C)n1
inactive: OR4CB P8T | OR4CC | OR4CD V133I | OR4CF | OR4CG T76A | OR4D1 (Homo sapiens) | OR4D10 (Homo sapiens) | OR4D11 (Homo sapiens) | OR4D1 | OR4D2 (Homo sapiens)

CC1=C(O)C(=O)OC1C (configuration not stated)
inactive: OR4CB P8T | OR4CC | OR4CD V133I | OR4CF | OR4CG T76A | OR4D1 (Homo sapiens) | OR4D10 (Homo sapiens) | OR4D11 (Homo sapiens) | OR4D1 | OR4D2 (Homo sapiens)

CC1=C(O)C(=O)C(C)O1 (configuration not stated)
inactive: OR4CB P8T | OR4CC | OR4CD V133I | OR4CF | OR4CG T76A | OR4D1 (Homo sapiens) | OR4D10 (Homo sapiens) | OR4D11 (Homo sapiens) | OR4D1 | OR4D2 (Homo sapiens)

CC1CCCCCCCCCCCCC(=O)C1 (configuration not stated)
inactive: OR4D1 (Homo sapiens) | OR4D10 (Homo sapiens) | OR4D11 (Homo sapiens) | OR4D2 (Homo sapiens)
